Format in all cases: cell-based, Human
The subject of data set [1] is co-cultured HUVECs and fibroblasts. Briefly: In vitro tube formation test. The settings on record: 2 μM, 11 days. The method in brief: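 HUVECs were co-cultured with fibroblasts for 11 days in basal medium, solvent-control medium (0.2% DMSO), or solvent medium with test compound at 2 or 20 μM. Medium ± compound was renewed every 3 days, and suramin served as the kit positive control. HUVECs were stained with anti-CD31, and tube area, length, joints and paths were measured by image analyzer over 5 fields. Quadruplicate wells; mean ± SEM, n=4.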

The next data set has as its system HCT-116. Briefly: MTT cytotoxicity assay in normoxia and hypoxia, HCT-116. Conditions: for HCR = hypoxic cytotoxicity ratio IC50 (aerobic)/IC50 (hypoxic): HCT-116; for IC50: Homo sapiens. The gist of the method: (§1)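 MCF-7 and HCT-116 were grown in DMEM; NCI-H460 in RPMI 1640 plus 10 mM HEPES; all media had 10% FBS, pyruvate and 1.5 g/L bicarbonate. Cells were seeded at 20000/well and grown 24 h at 20% O2, 5% CO2, 37 °C. Serial compound concentrations were then given for 24 h in normoxia, or for 6 h hypoxia (3% O2) followed by 18 h normoxia. MTT was read at 545 nm. IC50 came from linear regression of % inhibition versus log concentration, and HCR = IC50 normoxia/IC50 hypoxia.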
In general terms: Tetrazolium assays rely on reduction of a dye to a coloured formazan, in cell work by metabolically active cells.

Another data set concerns NCI-H460. In words: MTT cytotoxicity assay in normoxia and hypoxia, NCI-H460. The settings on record: for IC50: Homo sapiens. The gist of the method: as §1
The next data set deals with HCT-116 cells. Briefly: Cell cycle assay by flow cytometry. Conditions: for Sub-G1 (%) / G1 (%) / G2/M (%) / S (%): 24 h.
Data set [2] concerns caspase 3/7 in HCT-116 cells. In words: Caspase 3/7 activity. The settings on record: 30 µM, 24 h. The method in brief:
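HCT-116 cells were exposed to test compound at 30 µM for 24 h in normoxia or hypoxia. Cells were harvested, washed in PBS, centrifuged (350 g, 5 min) and stained with a FAM-FLICA caspase-3/7 inhibitor kit. Active caspase 3/7 was measured by flow cytometry. Data are mean ± SEM, n=3, compared with solvent control by one-way ANOVA with Tukey post hoc test.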

[3] abbreviates: HCT-116, 24 h, read-out: Cytotoxicity (IC50) HCT-116 N.
The mark [4] stands for this setting: HCT-116, read-out: Cytotoxicity (IC50) HCT-116 H.
Setting [5] is: HCT-116, read-out: Cytotoxicity (IC50), cell kill under hypoxia.
The mark [6] stands for this setting: NCI-H460, 24 h, read-out: Cytotoxicity (IC50) NCI-H460 N.
The mark [7] stands for this setting: NCI-H460, read-out: Cytotoxicity (IC50) NCI-H460 H.

Where “and” joins values, the source holds several entries; their conditions need not be identical. Equal values may be shown once. Read-outs that look alike come from different tables or passages of the source.

Broadly, the IC50 is the concentration that inhibits the measured activity by half.

As for `NCCCCCCCCNc1n[n+]([O-])c2ccccc2[n+]1[O-]` [Compound 8g, N^1-(1,4-Dioxido-1,2,4-benzotriazine-3-yl)-1,8-octanediamine], the “reduction of areas, lengths, paths and joints of tube formation” value in data set [1] is given as 31-40%. Besides, the “HCR = hypoxic cytotoxicity ratio IC50 (aerobic)/IC50 (hypoxic)” value (from here on “HCR = hypoxic cytotoxicity ratio IC50”) in the data set with HCT-116 is reported as 2.2. Moreover, the IC50 came out at 97 ± 8.7 µM with HCT-116 (setting [3]); 44.8 ± 6 µM with HCT-116 (setting [4]); 44.8 µM in the data set on HCT-116 (setting [5]); 82.7 ± 20.4 µM with NCI-H460 (setting [6]); 45.8 ± 6.1 µM in the data set with NCI-H460 (setting [7]).

As to `[O-][n+]1nc(NCCCCNc2n[n+]([O-])c3ccccc3[n+]2[O-])nc2ccccc21` [Compound 9c, 3-(4-(1-Oxido-1,2,4-benzotriazin-1-ium-3-yl)aminobutylamino)-1,2,4-benzotriazine-1,4-dioxide], the IC50 in the data set with HCT-116 (setting [3]), with HCT-116 (setting [4]), in the data set with NCI-H460 (setting [6]) and in the data set with NCI-H460 (setting [7]) was > 30 µM throughout.

With `NCCCCCCNc1n[n+]([O-])c2ccccc2[n+]1[O-]` [Compound 8e, N^1-(1,4-Dioxido-1,2,4-benzotriazin-3-yl)-1,6-hexanediamine], the “HCR = hypoxic cytotoxicity ratio IC50” value in the data set with HCT-116 worked out at 1.5. For the same molecule, the IC50 with HCT-116 (setting [3]) is 91.2 ± 16.2 µM; with HCT-116 (setting [4]), 62.9 ± 11 µM; in the data set with HCT-116 (setting [5]) it was 62.1 µM; in the data set with NCI-H460 (setting [6]), 104 ± 15.1 µM; with NCI-H460 (setting [7]) it was 68.7 ± 15.1 µM.

Take `[O-][n+]1nc(NCCCCCCCCNc2n[n+]([O-])c3ccccc3[n+]2[O-])nc2ccccc21` [Compound 9g, 3-(8-(1-Oxido-1,2,4-benzotriazin-1-ium-3-yl)aminooctylamino)-1,2,4-benzotriazine-1,4-dioxide]: the IC50 in the data set on HCT-116 (setting [3]), in the data set on HCT-116 (setting [4]), in the data set with NCI-H460 (setting [6]) and with NCI-H460 (setting [7]) was > 30 µM in each case.

Take “1,2,4-benzotriazine-1-oxide [Compound 1]”: in the data set on HCT-116 cells (data not shown), the “effect on HCT-116 cell cycle (G2/M accumulation)” value was “invalid”.

For the molecule `[O-][n+]1nc(NCCCCCCNc2n[n+]([O-])c3ccccc3[n+]2[O-])nc2ccccc21` [Compound 9e, 3-(6-(1-Oxido-1,2,4-benzotriazin-1-ium-3-yl)aminohexylamino)-1,2,4-benzotriazine-1,4-dioxide], the IC50 with HCT-116 (setting [3]), with HCT-116 (setting [4]), in the data set on NCI-H460 (setting [6]) and in the data set on NCI-H460 (setting [7]) was > 30 µM throughout.

Regarding `[O-][n+]1nc(NCCCCCNc2n[n+]([O-])c3ccccc3[n+]2[O-])nc2ccccc21` [Compound 9d, 3-(5-(1-Oxido-1,2,4-benzotriazin-1-ium-3-yl)aminopentylamino)-1,2,4-benzotriazine-1,4-dioxide], the IC50 in the data set on HCT-116 (setting [3]), in the data set on HCT-116 (setting [4]), with NCI-H460 (setting [6]) and in the data set on NCI-H460 (setting [7]) was > 30 µM in each case.

With `NCCCCCCCNc1n[n+]([O-])c2ccccc2[n+]1[O-]` [Compound 8f, N^1-(1,4-Dioxido-1,2,4-benzotriazine-3-yl)-1,7-heptanediamine], the “HCR = hypoxic cytotoxicity ratio IC50” value with HCT-116 was 1.9. Further, the IC50 in the data set on HCT-116 (setting [3]) is 78.3 ± 4.9 µM; with HCT-116 (setting [4]), 40.8 ± 4.3 µM; in the data set with HCT-116 (setting [5]) it was 40.8 µM; in the data set on NCI-H460 (setting [6]) it was 79.4 ± 22.6 µM; with NCI-H460 (setting [7]), 42.8 ± 8.3 µM.

In the case of `NCCCNc1n[n+]([O-])c2ccccc2[n+]1[O-]` [Compound 8b, N^1-(1,4-Dioxido-1,2,4-benzotriazine-3-yl)-1,3-propanediamine], the “HCR = hypoxic cytotoxicity ratio IC50” value in the data set with HCT-116 is 1.7. Moreover, the IC50 with HCT-116 (setting [3]) was found to be 90.4 ± 3.5 µM; in the data set on HCT-116 (setting [4]), 54.8 ± 8 µM; with HCT-116 (setting [5]) it was 54.8 µM; with NCI-H460 (setting [6]), 95.6 ± 33.9 µM; with NCI-H460 (setting [7]), 79.5 ± 26.6 µM.

For the molecule `NCCCCCNc1n[n+]([O-])c2ccccc2[n+]1[O-]` [Compound 8d, N^1-(1,4-Dioxido-1,2,4-benzotriazine-3-yl)-1,5-pentanediamine], the “HCR = hypoxic cytotoxicity ratio IC50” value in the data set on HCT-116 came to 1.7. The half-inhibitory concentration (IC50) in the data set on HCT-116 (setting [3]) was 93.7 ± 20 µM; in the data set on HCT-116 (setting [4]), 55.3 ± 7.5 µM; with HCT-116 (setting [5]), 55.3 µM; in the data set with NCI-H460 (setting [6]), 101 ± 38.9 µM; in the data set with NCI-H460 (setting [7]), 83.4 ± 33.8 µM.

As to `[O-][n+]1nc(NCCCCCCCNc2n[n+]([O-])c3ccccc3[n+]2[O-])nc2ccccc21` [Compound 9f, 3-(7-(1-Oxido-1,2,4-benzotriazin-1-ium-3-yl)aminoheptylamino)-1,2,4-benzotriazine-1,4-dioxide], the IC50 in the data set on HCT-116 (setting [3]), in the data set on HCT-116 (setting [4]), with NCI-H460 (setting [6]) and with NCI-H460 (setting [7]) was > 30 µM each time.

Take `NCCNc1n[n+]([O-])c2ccccc2[n+]1[O-]` [Compound 8a, N^1-(1,4-Dioxido-1,2,4-benzotriazine-3-yl)-1,2-ethanediamine]: the “HCR = hypoxic cytotoxicity ratio IC50” value with HCT-116 came out at 1.8. Besides, the IC50 worked out at 40.3 ± 14.6 µM in the data set with HCT-116 (setting [3]); 22.4 ± 9.7 µM in the data set with HCT-116 (setting [4]); 22.4 µM with HCT-116 (setting [5]); 18.7 ± 2.7 µM with NCI-H460 (setting [6]); 10.1 ± 3.7 µM with NCI-H460 (setting [7]).

As to `[O-][n+]1nc(NCCCNc2n[n+]([O-])c3ccccc3[n+]2[O-])nc2ccccc21` [Compound 9b, 3-(3-(1-Oxido-1,2,4-benzotriazin-3-yl)aminopropylamino)-1,2,4-benzotriazine-1,4-dioxide], the “level of active caspase 3/7” value in data set [2] (HCT-116, hypoxia, solvent control 7%) was ~23%. The “effect on level of active caspase 3/7” value in data set [2] (HCT-116, normoxia) was “no apparent effect”. The “reduction of areas, lengths, paths and joints of tube formation” value in data set [1] is given as 45-50%. Moreover, the IC50 in the data set on HCT-116 (setting [3]) was determined as 53.8 ± 4.7 µM; with HCT-116 (setting [4]), 28.7 ± 6.7 µM; in the data set with NCI-H460 (setting [6]), 44.6 ± 4.3 µM; with NCI-H460 (setting [7]), 21.4 ± 4.8 µM. Moreover, the “HCR = IC50 (aerobic)/IC50 (hypoxia)” value with NCI-H460 (NCI-H460) worked out at 2.1. The “Sub-G1 (%)” value was 4.3% in the data set with HCT-116 cells (HCT-116, hypoxia, 15 µM); 12.2% and 12.2±2.8% in the data set on HCT-116 cells (HCT-116, hypoxia, 30 µM); ~2.8% in the data set with HCT-116 cells (HCT-116, normoxia, 15 µM); 2.1% and 2.1±0.1% in the data set with HCT-116 cells (HCT-116, normoxia, 30 µM). The “G1 (%)” value was 28.1±1.2% with HCT-116 cells (HCT-116, hypoxia, 30 µM); 35.0% and 35.0±5.1% with HCT-116 cells (HCT-116, normoxia, 30 µM). Further, the “G2/M (%)” value with HCT-116 cells (HCT-116, hypoxia, 30 µM) was 30.2±3.9%; in the data set on HCT-116 cells (HCT-116, normoxia, 30 µM) it was 48.0% and 48.0±1.9%. In addition, the “S (%)” value was 29.3±4.7% with HCT-116 cells (HCT-116, hypoxia, 30 µM) and 14.3±4.1% in the data set on HCT-116 cells (HCT-116, normoxia, 30 µM).

Source of the values: article PMC4428392 (Anti-Cancer Agents in Medicinal Chemistry, 2014).
